Data from ChEMBL document CHEMBL2439981, “Design, synthesis, and biological evaluation of bone-targeted proteasome inhibitors for multiple myeloma” (Bioorg Med Chem Lett, 2013).

Tests used:
Format in all cases: functional, cell-based
RPMI-8226 = test: Cytotoxicity against human RPMI8226 cells after 48 to 72 hrs by SRB assay
How it was run: (§1)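 Cells seeded in triplicate at 3,000 per well in RPMI with 10% fetal bovine serum; drugs added after 24 h at six or more concentrations (1–18 nM in the dose-response figure). Exposure 72 h per methods and figure legend, 48 h per table footnote. Sulforhodamine B colorimetric read-out. IC50 from growth-inhibition curve, mean ±SD of at least 3 independent experiments.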

[1] = (§2) Cytotoxicity against mouse 5TGM1 cells after 48 to 72 hrs by SRB assay; how it was run: as §1
5TGM1 = test: as §2; how it was run: as §1

Q: Which IC50 (RPMI-8226) does the source give for CC(C)C[C@H](NC(=O)[C@H](Cc1ccccc1)NC(=O)c1cnccn1)B(O)O [BORTEZOMIB] here?
A: The IC50 was 9.5 nM.

Q: And the inhibition (RPMI-8226)?
A: The inhibition was “Dose-dependent effect”.

Q: What about the IC50 [1] of the same molecule?
A: The IC50 was 6.78 nM.

Q: What about the inhibition (5TGM1) of the same molecule?
A: The inhibition was “Dose-dependent effect”.

Q: What does the source list for CC(C)C[C@H](NC(=O)[C@H](CC(C)C)NC(=O)[C@H](CC(C)C)NC(=O)OCc1ccc(C(=O)NCCCC(O)(P(=O)(O)O)P(=O)(O)O)cc1)B(O)O?
A: IC50 (RPMI-8226): 12.5 nM; inhibition (RPMI-8226): Dose-dependent effect; IC50 [1]: 4.89 nM; inhibition (5TGM1): Dose-dependent effect

Q: With CC(C)C[C@H](NC(=O)[C@H](Cc1ccccc1)NC(=O)c1cnc(C(=O)NCCCC(O)(P(=O)(O)O)P(=O)(O)O)cn1)B(O)O as the molecule, how does the IC50 (RPMI-8226) read?
A: Its IC50 is 10.2 nM.

Q: What about the inhibition (RPMI-8226) of the same molecule?
A: The inhibition was “Dose-dependent effect”.

Q: And the IC50 [1]?
A: Its IC50 is 7.59 nM.

Q: What about the inhibition (5TGM1) of the same molecule?
A: Its inhibition is “Dose-dependent effect”.

Q: With CC(C)C[C@H](NC(=O)[C@H](CC(C)C)NC(=O)[C@H](CC(C)C)NC(=O)OCc1ccccc1)B(O)O as the molecule, how does the IC50 (RPMI-8226) read?
A: Its IC50 is 13.8 nM.

Q: And the inhibition (RPMI-8226)?
A: Its inhibition is “Dose-dependent effect”.

Q: What about the IC50 [1] of the same molecule?
A: Its IC50 is 9.18 nM.

Q: What about the inhibition (5TGM1) of the same molecule?
A: Its inhibition is “Dose-dependent effect”.

Q: With CC(C)C[C@H](NC(=O)[C@H](Cc1ccc(OCCCC(=O)NCCCC(O)(P(=O)(O)O)P(=O)(O)O)cc1)NC(=O)c1cnccn1)B(O)O as the molecule, how does the IC50 (RPMI-8226) read?
A: The IC50 was 11.5 nM.

Q: What about the inhibition (RPMI-8226) of the same molecule?
A: The inhibition was “Dose-dependent effect”.

Q: What about the IC50 [1] of the same molecule?
A: Its IC50 is 9.39 nM.

Q: And the inhibition (5TGM1)?
A: The inhibition was “Dose-dependent effect”.
